Rows were chosen to be rich in hits. Some 9.6% of all compounds tested hit in one or more screens of this group.
TNAP act hi DEA: TNAP (human) activation, high acceptor. purified TNAP, CDP-star luminescence, 1 M DEA, 30 min; active compounds read high; 0 = EDTA background, 1 = DMSO-only activity. P05186. 200,000 tested, under 10 active. activation factor at 20 µM. AID 1136;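 active = activation factor at least 2 at 20 µM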
Target sequence (P05186 whole entry, looked up): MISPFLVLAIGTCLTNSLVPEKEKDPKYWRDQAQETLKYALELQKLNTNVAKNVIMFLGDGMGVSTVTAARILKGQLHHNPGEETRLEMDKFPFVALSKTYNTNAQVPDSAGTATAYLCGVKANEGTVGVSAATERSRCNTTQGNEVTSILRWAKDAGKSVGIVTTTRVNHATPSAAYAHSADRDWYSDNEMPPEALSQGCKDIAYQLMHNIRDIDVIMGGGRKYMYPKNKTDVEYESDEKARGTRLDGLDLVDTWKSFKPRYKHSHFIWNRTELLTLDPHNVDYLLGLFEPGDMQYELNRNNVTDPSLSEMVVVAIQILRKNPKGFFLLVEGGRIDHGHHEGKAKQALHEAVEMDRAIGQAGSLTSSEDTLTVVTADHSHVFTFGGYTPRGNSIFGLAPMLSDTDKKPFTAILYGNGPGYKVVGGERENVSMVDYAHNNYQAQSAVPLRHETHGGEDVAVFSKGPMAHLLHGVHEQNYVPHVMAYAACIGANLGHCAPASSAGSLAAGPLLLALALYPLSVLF
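Control set: EDTA negative control, DMSO positive control / Assay system: human TNAP / Quantity: TNAP 1/800 final / Evaluation: TNAP activation factor scaled between EDTA and DMSO control wells / Measured by: luminescent substrate turnover signal / Compound dosing: one dose, 20 µM / Times: 30 min enzyme reaction at room temperature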
HCT116 PTEN-null: suppresses growth of cells with PTEN deletion; actives 1.2% (n = 140,000); HCT116 PTEN-null viability, CellTiter-Glo, 60 h; active compounds read low; viability, % at 10 µM; AID 827;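 active = viability at or below a set limit, 4 SD under the median of all tested compounds, cut at about 3.7% in these data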;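 note: PTEN knockout HCT116 line with beta catenin targeted HCT116 as companion control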
TNAP inh no acc: blocks human TNAP activity with no phosphate acceptor present; P05186; purified TNAP, CDP-star luminescence, 30 min; inhibition, % at 20 µM; actives 0.26% (n = 200,000); AID 1012;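 active = tissue-nonspecific alkaline phosphatase inhibition above about 50% at 20 µM in the single-dose screen, limit read from the data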
Lmaj promast: reduces viability of Leishmania major promastigotes; resazurin fluorescence viability; AID 1063; actives 9% (n = 200,000); inhibition, % at 10 µM; in the data active = inhibition above about 50%;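 note: promastigotes grown with compound for 44 hours at 28 °C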
TNAP inh hi DEA: inhibitors of human TNAP at high phosphate acceptor concentration | P05186 | inhibition, % at 20 µM | actives 0.03% (n = 200,000) | purified TNAP, CDP-star luminescence, 1 M DEA;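 active = over 50% inhibition of tissue-nonspecific alkaline phosphatase at 20 µM in the single-dose screen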
HCT116 bCat-KO: beta-catenin-lacking colon tumor cell growth suppression; HCT116 beta-catenin knockout viability, CellTiter-Glo, 60 h; active compounds read low; viability, % at 10 µM; actives 1.5% (n = 140,000);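 active = viability at or under a set limit, the compound median less 4 SD, cut at about 6% in these data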
Each line names hits and unclear results; the compound was inactive in the other large screens.

Cc1nn(-c2ccccc2)c(C)c1/C=C/C(=O)OC(C)C(=O)Nc1ncc(Cl)cc1Cl (stereo unspecified)	none
COc1cc(C2C(C#N)=C(N)N(Nc3ccccc3)C3=C2C(=O)CC(C)(C)C3)ccc1OCc1cccc(F)c1 (stereo unspecified)	Lmaj promast 56
CCCN(CCC)CCCNC(=S)Nc1ccc2nc3n(c(=O)c2c1)CCCCC3	Lmaj promast 60.8
c1ccc(CSc2nnc(SCc3ccccn3)s2)nc1	none
CCc1ccc(NC(=O)CSc2nc3ccccc3c(=O)n2CCCC(=O)NCCCN2CCOCC2)cc1	none (no result: HCT116 PTEN-null, HCT116 bCat-KO)
CCOC(=O)CC(NC(=O)Cn1nnc(-c2ccccc2F)n1)c1ccccc1Cl (stereo unspecified)	none (no result: HCT116 PTEN-null, HCT116 bCat-KO)
CN(C)C(=O)c1cc(C(=O)c2ccccc2Cl)c[nH]1	none (no result: HCT116 PTEN-null, HCT116 bCat-KO)
C(=N\Nc1nc(N2CCCCCC2)nc(N2CCCCCC2)n1)/c1ccccc1	Lmaj promast 61 (no result: HCT116 PTEN-null, HCT116 bCat-KO)
O=C(NNC1=Nc2cccc3cccc1c23)c1ccccc1Br	Lmaj promast 52.7
CNC(=O)COC(=O)/C=C/c1c(C)nn(-c2ccccc2)c1C	none
O=C(c1ccc2ccccc2c1)N1CCN(c2ccc([N+](=O)[O-])c(N3CCOCC3)c2)CC1	none
COc1ccccc1N1CCN(C(=O)c2cc(N3C(=O)C4C5CCC(C5)C4C3=O)ccc2Cl)CC1 (stereo unspecified)	Lmaj promast 89.5
Cc1cc(C)c(O)c(-c2cc(C(=O)NCc3ccccc3)[nH]n2)c1	Lmaj promast 52
COc1ccc(Cc2nnc(NC(=O)CSc3ccc(Cl)cc3)s2)cc1OC	none
Cc1ccc(NC(=O)C2(NC(=O)c3ccccn3)CCCCC2)cc1Br	Lmaj promast 58
C=CCOC(=O)C1=C[C@@H](c2ccc3c(c2)OCO3)C[C@@H](OCc2ccc(CO)cc2)O1	none (no result: HCT116 PTEN-null, HCT116 bCat-KO)
CCOc1cc(CNCCSc2nnnn2C)cc(Br)c1OCc1ccccc1	none
Cc1ccc(Nc2nc(NCc3ccco3)c3ccccc3n2)cc1	Lmaj promast 100.5 (no result: HCT116 PTEN-null, HCT116 bCat-KO)
Nc1c(C(O)(C(F)(F)F)C(F)(F)F)ccc2ccccc12	Lmaj promast 100
Cn1c(NCc2cccc(Br)c2)nc2ccccc21	Lmaj promast 61
O=C(NN1C(=O)c2ccccc2NC1c1ccc([N+](=O)[O-])o1)c1ccc(Br)cc1 (stereo unspecified)	Lmaj promast 95 (no result: HCT116 PTEN-null, HCT116 bCat-KO)
CCc1ccc(NC(=S)N(CCN2CCCCC2)Cc2ccco2)cc1	Lmaj promast 95.3
CCOC(=O)C1(Cc2cccc(F)c2)CCN(Cc2ccon2)CC1	none (no result: HCT116 PTEN-null, HCT116 bCat-KO)
O=C(CN(Cc1ccccc1)S(=O)(=O)c1ccccc1)N/N=C/c1ccc2c(c1)OCO2	Lmaj promast 63
O=C(O)c1ccc(NC2=C/C(=N/S(=O)(=O)c3ccccc3)c3ccccc3C2=O)cc1	Lmaj promast 100 (no result: HCT116 PTEN-null, HCT116 bCat-KO)
Cc1nnc(NC(=O)c2sc3nc(-c4cccs4)cc(C(F)(F)F)c3c2N)s1	none
COC(=O)C1CCN(Cc2ccc(C)cc2)CC1	Lmaj promast 91
O=C(COC(=O)CCc1nc2ccccc2n1-c1ccccc1)Nc1ccc(N2CCCCC2)cc1	none
OC(COCc1ccc2c(c1)OCO2)CN1CCN(Cc2ccccc2)CC1 (stereo unspecified)	Lmaj promast 89
CCN(CC)S(=O)(=O)c1ccc(C(=O)OC2CCCCC2CN(C)C)cc1 (stereo unspecified)	none
O=C(O)c1ccc(/C=N/N2CCN(Cc3ccccc3)CC2)cc1	none
COc1ccccc1C(=O)N1CCN(Cc2nc3cc([N+](=O)[O-])ccc3n2C)CC1	none (no result: HCT116 PTEN-null, HCT116 bCat-KO)
COc1ccc2ccccc2c1CN1CCN(Cc2ccccc2)CC1	Lmaj promast 56
COc1ccc(NC(=O)CCC(=O)N(Cc2ccc(OC)c(OC)c2)c2nccs2)cc1	Lmaj promast 54
Cc1ccc(SCCOCCN2CCc3ccccc3C2)cc1	Lmaj promast 92
COCc1[nH]nc2c1C(c1sccc1C)C(C#N)=C(N)O2 (stereo unspecified)	Lmaj promast 72.2
Cc1ccc(-n2c(C)cc(C(=O)CN3CCOCC3)c2C)cc1C	Lmaj promast 57.0 (no result: HCT116 PTEN-null, HCT116 bCat-KO)
Cc1ccc(CN2CCN(C3CCCC3)C(CCO)C2)s1 (stereo unspecified)	none (no result: HCT116 PTEN-null, HCT116 bCat-KO)
CC(C)CN1CCNC(=O)C1CC(=O)NCc1cnn(-c2cccc(F)c2)c1 (stereo unspecified)	none (no result: HCT116 PTEN-null, HCT116 bCat-KO)
CCOC(=O)C(NC(=O)NCc1ccc(OC)cc1)(OCC)C(F)(F)F (stereo unspecified)	none
COc1ccc(C2c3ccc4ccccc4c3Oc3ncn(Cc4ccco4)c(=N)c32)cc1OC (stereo unspecified)	HCT116 PTEN-null 0.9, Lmaj promast 58, HCT116 bCat-KO 1.7
COc1ccc(C(c2nnnn2Cc2ccccc2)N2CCN(c3nc4ccccc4s3)CC2)cc1 (stereo unspecified)	Lmaj promast 100
Cc1ccnc2nc(C(=O)Nc3ccc4c(c3)OCO4)nn12	none
CN(C)S(=O)(=O)c1cccc(NC(=O)COc2nc3ccccc3nc2N2CCOCC2)c1	Lmaj promast 55.6
CC1=CC(C)(C)Nc2ccc(OC(=O)C(C)N3C(=O)c4ccccc4C3=O)cc21 (stereo unspecified)	HCT116 PTEN-null 1.3, Lmaj promast 101, HCT116 bCat-KO 2.0
COC(=O)c1cccc(Nc2cc(C)nc(-c3ccccc3O)n2)c1	Lmaj promast 67.0
Cn1cc([N+](=O)[O-])c(C(=O)Nc2nccs2)n1	none (no result: HCT116 PTEN-null, HCT116 bCat-KO)
CC(c1c(O)c2ccccc2[nH]c1=O)C1(C)CCC(O)C(C)(C)O1 (stereo unspecified)	none (no result: HCT116 PTEN-null, HCT116 bCat-KO)
CCN(CC)S(=O)(=O)c1ccc2nc(CCl)[nH]c2c1	none (no result: HCT116 PTEN-null, HCT116 bCat-KO)
COc1ccccc1N1CCN(CC(O)COc2c(OC)cccc2OC)CC1 (stereo unspecified)	none
CCOc1ccc(-c2csc(NNC3=NCCCCC3)n2)cc1	none (no result: HCT116 PTEN-null, HCT116 bCat-KO)
Cc1ccc(NCC(=O)Nc2cccc(S(=O)(=O)N(C)C)c2)c(Cl)c1	Lmaj promast 75
CN(c1cccc(NC(=O)CN(c2cccc(F)c2)S(C)(=O)=O)c1)S(C)(=O)=O	none (no result: HCT116 PTEN-null, HCT116 bCat-KO)
O=C(/C=C/c1ccccc1)OCCCN=C1NS(=O)(=O)c2ccccc21	none (no result: HCT116 PTEN-null, HCT116 bCat-KO)
Cc1cc(C)c(S(=O)(=O)c2ccccc2C)c(Cl)n1	Lmaj promast 101
CN1C(=O)CC(C(=O)O)SC1=Nc1cc(Cl)cc(Cl)c1 (stereo unspecified)	none
Cc1noc(C)c1S(=O)(=O)N(CCc1ccccc1)Cc1ccccc1	none
N#Cc1ccsc1NC(=O)COC(=O)c1cc2ccccc2cc1O	Lmaj promast 79
Cc1ccc(C2=Nc3ccc(Br)cc3C(c3ccncc3)=NN2)cc1	Lmaj promast 85 (no result: HCT116 PTEN-null, HCT116 bCat-KO)
CCOC(=O)c1c(CN2CCN(CCO)CC2)n(C)c2cc(Br)c(OC)cc12	Lmaj promast 54
N#Cc1cc2ccccc2nc1SCC(=O)Nc1ccc(S(=O)(=O)N2CCCC2)cc1	Lmaj promast 96
